Compounds with a hit are over-represented: about 3.1% of the library has one in this group of screens.
Ins promoter up: MIN6 insulin promoter up-regulation | MIN6 insulin promoter-GFP reporter, high-content imaging; active compounds read high | z-score at 5 µM | 190,000 compounds, 0.3% hits;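 active = z-score above 3 at 5 µM with at least 500 cells counted in the well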
Yeast lifespan up: extends the lifespan of yeast | S. cerevisiae growth with nicotinamide, OD615; deaD strain in restrictive glucose medium | 130,000 compounds, 0.68% hits | AID 775 | inhibition of the nicotinamide effect, % at 10 µM;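 active = inhibition above a set limit, placed 3 SD over the median of all compounds, cut at about 26% in these data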
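assay system = DeaD-strain S. cerevisiae | buffer or medium = restrictive glucose medium | reagent = 1.5 mM nicotinamide | compound = 10 µM single point, 0.25% DMSO | incubation = 48 h compound exposure at 30 °C, humidified | signal = OD615 measurement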
INS promoter inh: TRM-6 insulin promoter activity inhibition | TRM-6 cells (human fetal islet line), insulin promoter-eGFP reporter, imaging; reporter expression induced with tamoxifen | inhibition, % at 2 µM | 130,000 compounds, 0.9% hits | AID 1273;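 active = inhibition above the mean plus 3 SD, with well images judged a real hit on visual review, cut at about 60% in these data, passing the limit was not always enough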
RAM network inh: yeast RAM network inhibition. S. cerevisiae dse1pr::URA3 reporter, 5-FOA growth OD615, 2 d; analog-sensitive cbk1-as2 kinase mutant strain. inhibition, % at 50 µM. 190,000 compounds, 1.8% hits. AID 868;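 active = inhibition above a set limit, 3 SD over mean compound inhibition, cut at about 8.4% in these data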;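 also: inhibition rescues growth on 5-FOA so higher OD means more RAM inhibition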
Yeast growth inh: reduces growth of yeast BB579 in restrictive medium; S. cerevisiae BB579 growth, OD615, 48 h; inhibition, % at 10 µM; 140,000 compounds, 0.51% hits; AID 804;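 active = inhibition above a set limit, 3 SD over the mean compound inhibition, cut at about 44% in these data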
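System: Saccharomyces cerevisiae DeaD strain BB579, replicative lifespan model yeast | Buffer or medium: Restrictive glucose-based CSMM-D medium | Times: 4 h preincubation and 48 h exposure at 30 °C | Detection: OD615 turbidity measurement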
RAM 5-FOA: restores 5-FOA growth of efflux-deficient yeast | shares compounds with RAM network inh | S. cerevisiae efflux-deficient reporter strain, 5-FOA growth OD615, 2 days | max inhibition, % | 1,200 tested, under 10 active | AID 1305; call rule not given here
Numbers stand for hits.

Screening CC(C)N1C/C(=C/c2ccsc2)C(=O)/C(=C/c2ccsc2)C1 returned Ins promoter up inactive, Yeast lifespan up inactive, RAM network inh inactive and Yeast growth inh inactive.
For c1ccc(C[n+]2c(-c3ccccc3)csc2Nc2ccccc2)cc1 the results were Ins promoter up inactive, Yeast lifespan up inactive, INS promoter inh inactive, RAM network inh inactive and Yeast growth inh inactive.
`CCOC(=O)C(=Nc1ccc(Cl)cc1)NO` gave Ins promoter up inactive, Yeast lifespan up inactive, RAM network inh inactive and Yeast growth inh inactive.
For FC(F)Sc1ccc(NC(=S)NC(c2ccccc2)c2ccccc2)cc1 the results were Ins promoter up inactive, INS promoter inh inactive, RAM network inh 19 and RAM 5-FOA inactive.
Screening COC(=O)Cc1ccc(N(Cc2ccccc2F)S(=O)(=O)c2ccc(C)cc2)cc1 returned Ins promoter up inactive, Yeast lifespan up inactive, INS promoter inh inactive, RAM network inh 20.0, Yeast growth inh inactive and RAM 5-FOA inactive.
Screening CC(C)Cc1nc2ccccc2[nH]1 returned Ins promoter up inactive.
Screening CN(C)c1ccc(NC(=S)N2CCN(c3ncc(C(F)(F)F)cc3Cl)CC2)cc1 returned Ins promoter up inactive.
For COc1ccc2[nH]c(=O)c(CN(C(=O)c3cccnc3)c3ccccc3C)cc2c1 the results were Ins promoter up inactive.
For Cc1ccc(-c2nc(CSc3nc4ccccc4c(=O)n3C)cs2)cc1 the results were Ins promoter up inactive, Yeast lifespan up inactive, INS promoter inh inactive, RAM network inh 10.7 and Yeast growth inh inactive.
CN(C)c1ccnc2sc3c(SCc4ccc(Cl)cc4)ncnc3c12 was read as Ins promoter up inactive, Yeast lifespan up inactive, RAM network inh 19, Yeast growth inh inactive and RAM 5-FOA inactive.
`O=C(Nc1ccc2c(c1)OCO2)c1ccc(COc2ccc3c(c2)CCC3)o1` gave Ins promoter up inactive, Yeast lifespan up inactive, INS promoter inh inactive, RAM network inh 11, Yeast growth inh inactive and RAM 5-FOA inactive.
`CN(CCc1ccccn1)C(=S)NC(=O)c1ccco1` gave Ins promoter up inactive, INS promoter inh inactive and RAM network inh inactive.
`Cc1cccc(/C=C2\Oc3cc(OS(C)(=O)=O)ccc3C2=O)c1` gave Yeast lifespan up inactive, INS promoter inh inactive, RAM network inh 12, Yeast growth inh inactive and RAM 5-FOA inactive.
`COc1ccc(O[C@H]2C=C[C@@H](c3ccccc3)O[C@@H]2COC(=O)CC/C(C)=N/O[C@@H](C)c2cn([C@H](CO)Cc3ccccc3)nn2)cc1` gave Ins promoter up inactive, Yeast lifespan up inactive, INS promoter inh inactive, RAM network inh 10.6 and Yeast growth inh inactive.
Screening CCOc1ncccc1C(=O)OCC(=O)N(CC)c1ccccc1 returned Ins promoter up inactive, INS promoter inh inactive and RAM network inh inactive.
O=c1oc2ccccc2c(O)c1/C=N/c1ncccn1 was read as Ins promoter up inactive.
`CCn1c(SCc2nc3ccccc3c(=O)[nH]2)nc2ccccc21` gave Ins promoter up inactive, RAM network inh 12.2 and RAM 5-FOA inactive.
COn1c(SCc2ccccc2)nc2ccccc2c1=O was read as Ins promoter up inactive, Yeast lifespan up inactive, INS promoter inh inactive, RAM network inh 12.3, Yeast growth inh inactive and RAM 5-FOA inactive.
`COc1ccc(CNC(=O)C2CCC(CNc3nc(=S)[nH]c4ccccc34)CC2)cc1` (configuration not stated) gave Ins promoter up inactive, INS promoter inh inactive and RAM network inh inactive.
Screening O=C(CCS(=O)(=O)c1ccc(Br)cc1)Nc1ccc(Br)cc1F returned Ins promoter up inactive, Yeast lifespan up inactive, INS promoter inh inactive, RAM network inh inactive and Yeast growth inh inactive.
Screening C/C(=N\NC(=O)c1nn(C)c(C)c1Br)c1ccc(NC(=O)c2ccc(C)s2)cc1 returned Ins promoter up inactive and RAM network inh 9.2.
Screening CCCCn1ccnc1C(=O)c1cc(S(=O)(=O)N2CCOCC2)ccc1C returned Ins promoter up inactive, Yeast lifespan up inactive, INS promoter inh inactive, RAM network inh inactive and Yeast growth inh inactive.
`Cc1cc(C(=O)N/N=C/c2cccc([N+](=O)[O-])c2O)n[nH]1` gave Ins promoter up inactive, Yeast lifespan up inactive, RAM network inh inactive and Yeast growth inh 44.
For Cc1oc2ccc(OC(=O)c3cccs3)cc2c1C(=O)OC(C)C the results were Ins promoter up inactive, Yeast lifespan up inactive, INS promoter inh inactive, RAM network inh 14, Yeast growth inh inactive and RAM 5-FOA inactive.
COc1ccccc1C(=O)N/C(=C/c1cccc([N+](=O)[O-])c1)C(=O)Nc1cccc(C(=O)O)c1 was read as Ins promoter up inactive and RAM network inh inactive.
Screening COc1ccc(CN(CCC(c2ccccc2)c2ccco2)C(=O)c2ccco2)cc1 (configuration not stated) returned Ins promoter up inactive, Yeast lifespan up inactive, INS promoter inh inactive, RAM network inh 12.7, Yeast growth inh inactive and RAM 5-FOA inactive.
Cc1cccc(/C=C\c2nc3ccccc3c(=O)[nH]2)c1 was read as Ins promoter up inactive, Yeast lifespan up inactive, INS promoter inh inactive, RAM network inh 11.5, Yeast growth inh inactive and RAM 5-FOA inactive.
Cc1ccc(S(=O)(=O)N2CCC(C)CC2)cc1[N+](=O)[O-] was read as Ins promoter up inactive, RAM network inh 22.5 and RAM 5-FOA inactive.
`CCOc1ccccc1C(=O)Nc1ccccc1O` gave Ins promoter up inactive, Yeast lifespan up inactive, INS promoter inh inactive, RAM network inh inactive and Yeast growth inh inactive.
COC(=O)[C@@H]1CC[C@H](C)[C@@H](c2ccc(C)cc2)N1C(=O)c1ccc(/C=N/OC[C@@H](O)COCc2ccco2)cc1 was read as Ins promoter up inactive, Yeast lifespan up inactive, INS promoter inh inactive, RAM network inh 14.9, Yeast growth inh inactive and RAM 5-FOA inactive.
Screening CC1(C)CC(=O)C(C(=S)Nc2ccccc2)=C(NC2CC(C)(C)NC(C)(C)C2)C1 returned Ins promoter up inactive, INS promoter inh inactive and RAM network inh inactive.
`O=C(CCCSc1ccccc1)Nc1nc(-c2ccco2)c(-c2ccco2)s1` gave Ins promoter up inactive, Yeast lifespan up inactive, INS promoter inh 76.0, RAM network inh 12.7, Yeast growth inh inactive and RAM 5-FOA inactive.
`CCc1c(C#N)c(SCc2c(C)noc2C)nc2c1C(=O)CC(C)(C)C2` gave Ins promoter up inactive, Yeast lifespan up inactive, INS promoter inh inactive, RAM network inh 12.1, Yeast growth inh inactive and RAM 5-FOA inactive.
Screening COc1cc(Cl)ccc1NC(=O)COc1ccccc1C(=O)N1CCN(c2ccc(O)cc2)CC1 returned Yeast lifespan up inactive, INS promoter inh 79, RAM network inh inactive and Yeast growth inh inactive.
Screening Cc1ccccc1C(C(=O)NC1CCCC1)N(C(=O)Cc1cccs1)c1ccc2c(c1)OCCO2 (configuration not stated) returned Ins promoter up inactive, Yeast lifespan up inactive, RAM network inh inactive and Yeast growth inh inactive.

Screening results (PubChem BioAssay)
